The text below walks through data of ChEMBL document CHEMBL3091412, “Discovery of an irreversible HCV NS5B polymerase inhibitor” (Bioorg Med Chem Lett, 2013).

Data set [1] concerns Rattus norvegicus. The data set can be described thus: Toxicity in rat at 10 to 500 mg/kg measured up to 2 weeks. Type of data set: organism-based. The arrangement: dose 10-500 mg/kg. The note with it: in vivo, 336 h.
Data set [2] has as its system Rattus norvegicus. The data set can be described thus: Toxicity in rat assessed as mortality at 250 to 2000 mg/kg measured up to 1 day. Type of data set: organism-based. The arrangement: dose 250-2000 mg/kg. The note with it: in vivo, 24 h. In outline: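 Single-dose rat toxicity study with dose groups of 250, 500, 1000 and 2000 mg/kg. Animals were monitored for clinical signs of toxicity, including stool appearance, and for mortality.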

For data set [3], the system named is Salmonella typhimurium. In words: Induction of mutagenicity in Salmonella Typhimurium TA 100 by mini-Ames assay. Type of data set: toxicity, organism-based. The note with it: salmonella enterica subsp. enterica serovar typhimurium. In outline:
(§1)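 Mini-Ames mutagenicity test against Salmonella strains TA 97a, TA 100 and TA 102.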

Data set [4] deals with Salmonella typhimurium. The data set can be described thus: Induction of mutagenicity in Salmonella Typhimurium TA 102 by mini-Ames assay. The class given is toxicity, organism-based. The note with it: salmonella enterica subsp. enterica serovar typhimurium. In a few lines:
as §1
In general terms: The Ames test uses bacterial strains that need an amino acid and regain growth without it when mutated back.

The subject of data set [5] is Salmonella typhimurium. In words: Induction of mutagenicity in Salmonella Typhimurium TA 97a by mini-Ames assay. The note with it: salmonella enterica subsp. enterica serovar typhimurium. The class given is toxicity, organism-based. In outline:
as §1

The target of data set [6] is T1, Cytochrome P450 2D6 (Homo sapiens, UniProt P10635). In words: Inhibition of CYP2D6 in human liver microsomes measured after compound pre-incubation. Type of data set: ADME. In outline: (§2)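 Human liver microsomes; CYP inhibition measured with compound added concurrently or after pre-incubation; concentration inhibiting 50% of enzyme activity determined.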
T1 sequence (P10635 whole entry): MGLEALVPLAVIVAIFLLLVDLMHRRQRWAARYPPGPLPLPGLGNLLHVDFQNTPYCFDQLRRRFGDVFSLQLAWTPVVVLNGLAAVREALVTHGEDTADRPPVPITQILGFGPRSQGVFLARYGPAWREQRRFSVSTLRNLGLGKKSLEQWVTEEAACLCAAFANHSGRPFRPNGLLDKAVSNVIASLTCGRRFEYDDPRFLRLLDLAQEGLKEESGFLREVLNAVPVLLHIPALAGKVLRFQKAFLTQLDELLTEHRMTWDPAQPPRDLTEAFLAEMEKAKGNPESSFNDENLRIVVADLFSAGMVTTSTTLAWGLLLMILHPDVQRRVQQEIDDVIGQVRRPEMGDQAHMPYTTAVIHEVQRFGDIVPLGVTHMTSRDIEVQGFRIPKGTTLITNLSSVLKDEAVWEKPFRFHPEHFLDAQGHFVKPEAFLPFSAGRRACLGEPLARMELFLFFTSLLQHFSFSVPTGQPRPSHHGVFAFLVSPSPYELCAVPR
For orientation: Liver microsomes are a subcellular fraction often used to study metabolism.

Data set [7] deals with T2, Cytochrome P450 2C19 (Homo sapiens, UniProt P33261). The data set can be described thus: Inhibition of […] in human liver microsomes measured after compound pre-incubation. The class given is ADME.
T2 sequence (P33261 whole entry): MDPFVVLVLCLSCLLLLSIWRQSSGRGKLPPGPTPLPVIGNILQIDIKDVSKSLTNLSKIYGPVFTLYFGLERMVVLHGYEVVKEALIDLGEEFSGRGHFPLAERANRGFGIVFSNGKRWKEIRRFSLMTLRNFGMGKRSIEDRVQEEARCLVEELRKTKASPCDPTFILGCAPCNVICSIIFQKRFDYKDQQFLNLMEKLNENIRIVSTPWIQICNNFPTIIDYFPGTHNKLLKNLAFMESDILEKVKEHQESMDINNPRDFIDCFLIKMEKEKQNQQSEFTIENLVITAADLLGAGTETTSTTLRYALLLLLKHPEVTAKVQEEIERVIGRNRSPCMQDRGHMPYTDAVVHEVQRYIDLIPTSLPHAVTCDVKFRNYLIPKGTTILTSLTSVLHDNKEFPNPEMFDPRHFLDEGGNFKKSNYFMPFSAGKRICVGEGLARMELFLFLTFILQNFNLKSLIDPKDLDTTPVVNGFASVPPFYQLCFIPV
Data set [8] addresses T3, Cytochrome P450 2C9 (Homo sapiens, UniProt P11712). The data set can be described thus: Inhibition of CYP2C9 in human liver microsomes measured after compound pre-incubation. Type of data set: ADME. In a few lines:
as §2

Data set [9] has as its target T1, Cytochrome P450 2D6. In words: Inhibition of CYP2D6 in human liver microsomes measured after concurrent incubation. Type of data set: ADME. In a few lines: as §2
In data set [10] the target is T2, Cytochrome P450 2C19. The data set can be described thus: Inhibition of […] in human liver microsomes measured after concurrent incubation. The class given is ADME.
Data set [11] has as its target T3, Cytochrome P450 2C9. In words: Inhibition of CYP2C9 in human liver microsomes measured after concurrent incubation. The class given is ADME. In a few lines: as §2
Another data set has as its target T4, Cytochrome P450 2C8 (Homo sapiens, UniProt P10632).
T4 sequence (P10632 whole entry): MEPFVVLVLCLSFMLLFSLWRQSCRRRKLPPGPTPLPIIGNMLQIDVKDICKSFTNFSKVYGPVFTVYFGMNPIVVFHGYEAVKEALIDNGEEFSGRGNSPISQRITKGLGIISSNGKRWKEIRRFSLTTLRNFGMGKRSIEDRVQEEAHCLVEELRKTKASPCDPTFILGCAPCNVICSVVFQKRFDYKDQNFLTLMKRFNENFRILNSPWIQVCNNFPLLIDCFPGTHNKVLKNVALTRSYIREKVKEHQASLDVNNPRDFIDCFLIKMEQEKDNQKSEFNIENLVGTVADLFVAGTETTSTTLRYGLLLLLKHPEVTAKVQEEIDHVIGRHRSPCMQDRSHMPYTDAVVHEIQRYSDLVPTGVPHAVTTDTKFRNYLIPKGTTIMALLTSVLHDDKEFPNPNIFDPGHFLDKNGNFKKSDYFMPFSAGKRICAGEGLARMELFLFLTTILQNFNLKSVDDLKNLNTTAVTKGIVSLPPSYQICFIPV
The data set can be described thus: Inhibition of CYP2C8 in human liver microsomes measured after concurrent incubation. The class given is ADME. In outline: as §2

In another data set the target is Cytochrome P450 3A4 (Homo sapiens, UniProt P08684). In words: Inhibition of CYP3A4 in human liver microsomes measured after concurrent incubation. Type of data set: ADME. In a few lines:
as §2

A further data set relates to Cynomolgus monkey. The data set can be described thus: Drug metabolism in cynomolgus monkey assessed as glutathione conjugate formation administered as single oral dose. The conditions noted are these: in vivo. Type of data set: ADME, organism-based, Macaca fascicularis. In a few lines: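 Radiolabeled [3H] compound given as single oral dose to monkey; bile and urine excretion and metabolites profiled, including parent fraction in bile and glutathione or sulfate conjugates.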

Data set [12] can be described thus: Irreversible inhibition of HCV1b NS5B delta21 polymerase by radiolabeled nucleotide incorporation assay. The arrangement: species or system Hepatitis C virus subtype 1b.

Structures are written as SMILES. Bounds are passed on as bounds.

What is called IC50 is the concentration needed to halve the response being measured.

T3 sequence (P11712 whole entry): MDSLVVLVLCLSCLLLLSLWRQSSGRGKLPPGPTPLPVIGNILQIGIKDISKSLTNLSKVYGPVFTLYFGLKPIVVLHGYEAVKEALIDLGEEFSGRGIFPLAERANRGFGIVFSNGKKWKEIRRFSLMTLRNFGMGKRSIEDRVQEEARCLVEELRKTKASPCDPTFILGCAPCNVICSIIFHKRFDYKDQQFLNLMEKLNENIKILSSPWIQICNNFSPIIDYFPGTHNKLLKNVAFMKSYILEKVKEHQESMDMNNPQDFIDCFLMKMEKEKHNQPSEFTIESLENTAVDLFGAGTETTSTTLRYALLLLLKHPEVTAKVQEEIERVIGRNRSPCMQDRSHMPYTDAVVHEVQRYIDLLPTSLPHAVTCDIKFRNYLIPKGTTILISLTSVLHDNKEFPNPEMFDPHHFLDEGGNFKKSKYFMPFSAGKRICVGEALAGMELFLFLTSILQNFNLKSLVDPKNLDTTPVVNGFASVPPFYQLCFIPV
Cytochrome P450 3A4, sequence (P08684 whole entry): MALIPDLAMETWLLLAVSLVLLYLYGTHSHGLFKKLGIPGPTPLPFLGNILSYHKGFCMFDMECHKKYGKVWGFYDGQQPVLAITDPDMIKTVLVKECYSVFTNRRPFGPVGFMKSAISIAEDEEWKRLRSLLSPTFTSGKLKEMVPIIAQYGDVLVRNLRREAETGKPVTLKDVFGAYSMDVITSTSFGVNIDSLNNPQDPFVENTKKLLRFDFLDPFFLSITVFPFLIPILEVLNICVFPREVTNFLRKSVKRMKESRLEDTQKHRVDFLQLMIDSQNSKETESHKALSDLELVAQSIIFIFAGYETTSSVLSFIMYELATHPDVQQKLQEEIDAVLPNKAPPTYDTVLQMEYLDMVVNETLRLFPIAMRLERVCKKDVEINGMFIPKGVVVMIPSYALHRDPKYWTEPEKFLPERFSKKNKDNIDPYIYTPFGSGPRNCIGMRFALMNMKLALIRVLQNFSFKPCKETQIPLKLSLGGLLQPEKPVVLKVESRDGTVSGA

As to `Cc1cc2c(-c3ccc[nH]c3=O)c(C(=O)O)n(Cc3cc4ccccc4nc3Cl)c2cc1F`, the Activity entry in the data set with Rattus norvegicus [1], with Rattus norvegicus [2], in the data set with Salmonella typhimurium [3], in the data set on Salmonella typhimurium [4] and in the data set with Salmonella typhimurium [5] was “Non-toxic” in each case. Besides, the IC50 on Cytochrome P450 2D6 [6], against Cytochrome P450 2C19 [7], against Cytochrome P450 2C9 [8], against Cytochrome P450 2D6 [9], against Cytochrome P450 2C19 [10] and against Cytochrome P450 2C9 [11] was > 50 µM throughout. Besides, the values for the IC50 (against Cytochrome P450 2C8; on Cytochrome P450 3A4; in [12]) were 21 µM, > 50 µM and 0.013 µM, respectively. Further, the Stability entry in the data set on Cynomolgus monkey is listed as “Stable”.
